Source: PubChem
Compounds with a hit are over-represented: about 3.7% of the library has one in this group of screens.
OX1R antag-1 = antagonists of human orexin 1 receptor (OX1R). OX1R-expressing cells, FRET antagonist read-out. inhibition, % at 6.6 µM. 1.8% of 330,000 active. AID 485270, 2010; in the data active = inhibition mostly above about 38%, no sharp cut-off; inactive = mostly below about 40%;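 also: 0% = agonist challenge alone and 100% = reference antagonist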
Target sequence (O43613 whole entry, looked up): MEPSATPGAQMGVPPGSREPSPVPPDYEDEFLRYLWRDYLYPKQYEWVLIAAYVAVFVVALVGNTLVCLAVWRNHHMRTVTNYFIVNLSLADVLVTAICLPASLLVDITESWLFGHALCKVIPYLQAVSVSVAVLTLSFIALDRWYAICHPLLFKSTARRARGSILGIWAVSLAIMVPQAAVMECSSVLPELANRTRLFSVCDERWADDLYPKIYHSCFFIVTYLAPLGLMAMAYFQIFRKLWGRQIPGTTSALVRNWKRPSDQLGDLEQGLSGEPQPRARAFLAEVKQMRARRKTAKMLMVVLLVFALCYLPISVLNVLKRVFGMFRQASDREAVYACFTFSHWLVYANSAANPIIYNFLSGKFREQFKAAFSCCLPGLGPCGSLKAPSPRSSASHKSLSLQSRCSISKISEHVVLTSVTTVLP
OX1R antag-2 = OX1R (HCRTR1) antagonists, primary screen, fluorescence, CHO/OX1R cells, Fluo-8 calcium, orexin A; Orexin/Hypocretin receptor type 1 (Homo sapiens), O43613; Fluo-8 calcium fluorescence; inhibition, % at 5 µM; 0.43% of 330,000 active;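 active = inhibition above its plate's threshold, mean inhibition of all tested compounds on the plate plus 3 SD, cut at about 37% in these data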;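 also: 0% = orexin A challenge wells and 100% = SB-334867-A antagonist wells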
CHO parental Ca = ATP-evoked calcium signal inhibitors, parental CHO, primary screen, counter-screen for OX1R antagonist project, cell-based, fluorescence, Fluo-8 calcium dye. parental CHO-K1, ATP-induced calcium, Fluo-8 fluorescence. inhibition, % at 5.6 µM. 0.63% of 330,000 active;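 active = inhibition above that plate's mean sample inhibition plus 3 SD, cut at about 26% in these data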;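 also: 0% = ATP-challenged DMSO wells and 100% = DMSO wells without ATP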
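Assay system – parental CHO cells · Reagent – ATP stimulus · Detection – intracellular calcium via Fluo-8 no-wash fluorescent dye · Evaluation – percent inhibition of ATP-evoked calcium rise, normalized to controls · Controls – ATP wells versus no-ATP DMSO wells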
EP2 modulator = EP2 receptor modulators, cAMP readout, primary screen, cell-based, HTRF cAMP, PGE2 stimulation; induction, % at 25 µM; Prostaglandin E2 receptor EP2 subtype (Homo sapiens), P43116; 0.83% of 260,000 active; EP2-expressing cells, cAMP HTRF FRET, PGE2 co-stimulation;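 active = compounds whose cAMP rise, as percent of the full-agonist control response, exceeds 60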;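 also: rat C6 glioma line stably carrying human EP2 under a CMV promoter; the protocol text gives 20 µM as final concentration; 100% = response of wells given 1 µM PGE2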
GPR7 antag = GPR7 receptor antagonists, primary screen, cell-based, fluorescence, single concentration | inhibition, % at 4.4 µM | GPR7-expressing cells, fluorescence antagonist assay | Neuropeptides B/W receptor type 1 (Homo sapiens), P48145 | 1.1% of 290,000 active; in the data active = inhibition above about 16%, passing the limit was not always enough;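 also: cells stimulated with the agonist NPW; 0% = agonist with vehicle and 100% = vehicle without agonist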
PGE2 EP2 inh = human EP2 receptor antagonists, primary screen, TR-FRET cAMP, C6 glioma cells | C6 glioma cells expressing human EP2; cells stimulated with saturating PGE2 | inhibition, % at 25 µM | 0.52% of 260,000 active;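 active = percent inhibition above 40 after rounding to a whole number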;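 also: rat C6 glioma host cells with rolipram phosphodiesterase inhibitor present; the protocol text gives 20 µM as final concentration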
* marks the source's active call; other numbers are inactive results; / = no result given.

SMILES	OX1R antag-1	OX1R antag-2	CHO parental Ca	EP2 modulator	GPR7 antag	PGE2 EP2 inh
COc1ccc(CCC(=O)OCC(=O)NCc2ccc(OC)c(OC)c2)cc1OC	11	-6	3	/	/	/
N#CC1=C(N)NC(SCC(=O)c2ccc(Br)cc2)=C(C#N)C12CCCCC2	44	5	23	-47	-9	9
CN(C)c1ccc(N=Nc2ccccc2C(=O)OCC(=O)N2CCCC2)cc1	29	-25	-16	4	1	4
Cc1ccc(NC2=NC(c3ccc(O)cc3)n3c(nc(C)cc3=O)N2)cc1 (stereo unspecified)	3	1	-3	14	3	1
COc1ccc(C(=S)Nc2ccc(C)cc2)cc1	23	5	73*	-5	-8	/
O=c1[nH]nc(Cc2ccc(-c3cccc(Cl)c3)o2)c2ccccc12	71*	55*	38	-39	-14	15
Cc1cc2cc3c(cc2nc1SCC(=O)NC1CCCCC1)OCO3	/	/	/	29	/	10
N#Cc1ccsc1NC(=O)c1ccc(Cl)c([N+](=O)[O-])c1	88*	25	46*	-19	20*	10
O=C(Nc1cccc(C(F)(F)F)c1)Oc1ccc(Cl)c2cccnc12	23	34	62*	-28	32*	18
C=CCn1c(C)cc(C(=O)COC(=O)[C@@H](NC(=O)c2ccccc2Cl)C(C)C)c1C	13	-13	-18	17	-9	5
C[n+]1ccc(/C=C/c2ccccc2O)c2ccccc21	72*	-15	-10	8	4	14
Cc1cccc(N2CCN(S(=O)(=O)c3ccc4c(c3)CCC(=O)N4)CC2C)c1 (stereo unspecified)	27	-7	40*	-33	-16	8
CCN(Cc1ccccc1)C(=O)COC(=O)c1c(C)nsc1NC	50*	24	-18	/	/	/
c1ccc(CSc2nnnn2-c2ccccc2)cc1	13	2	-8	23	-9	2
CCOC(=O)/C=C1/N(C)c2ccccc2C1(C)C	10	-13	-1	-14	-20	3
COc1cc(NC(=O)c2cnc(N)s2)cc(C(=O)Nc2cccc(C(F)(F)F)c2)c1	14	-14	-20	-18	/	53*
CC1Cc2ccccc2N1C(=O)c1ccc(N2CCCCC2)c([N+](=O)[O-])c1 (stereo unspecified)	50*	-13	-16	1	-10	3
CCCOc1ccc(C2NC(=O)NC(C)=C2C(=O)OC(C)C)cc1 (stereo unspecified)	/	/	/	-14	/	17
CC1=NNC(=O)/C1=C\c1cn(-c2ccccc2)nc1-c1ccc(Cl)cc1	5	53*	37*	11	10	7
COc1ccc2nc(-c3cccc(N)c3)[nH]c2c1	19	-18	-14	-13	-12	13
CN(CCc1ccccn1)c1ccc2c(c1)Cc1ccccc1-2	/	/	/	-57	/	52*
Cc1cc(C(=O)N2CCN(C/C=C/c3ccccc3)CC2)cs1	5	-19	-19	-35	20*	5
ClC(Cl)(c1nnnn1-c1ccccc1)c1nnnn1-c1ccccc1	21	63*	93*	-42	1	81*
CCOC(=O)C1CCCN(S(=O)(=O)c2cc(C(=O)OC)n(C)c2)C1 (stereo unspecified)	4	-2	26*	/	3	/
O=C(CCCN1C(=O)/C(=C/c2ccc(F)cc2)SC1=S)NC1CCS(=O)(=O)C1 (stereo unspecified)	18	-6	82*	/	0	/
SMILES	OX1R antag-1	OX1R antag-2	CHO parental Ca	EP2 modulator	GPR7 antag	PGE2 EP2 inh
CC(=O)Nc1ccc(Br)c2ccccc12	8	-16	-7	21	-8	10
O=C(C1CCN(c2ncnc3c2sc2cccc(F)c23)CC1)N1CCCC1	55	-16	-14	10	-9	6
CC[n+]1c(/C=C2/Sc3ccc(OC)cc3N2C)ccc2cc(OC)ccc21	/	/	/	-103	/	123*
Cc1ccccc1OCCC(=O)N(Cc1ccccc1)c1c(N)n(Cc2ccccc2)c(=O)[nH]c1=O	12	-22	-11	/	-1	/
O=C(OCn1ncc(Cl)c(Cl)c1=O)c1ccc(F)cc1	10	27	32*	5	-4	15
O=C(Nc1ccccc1Cl)C1(c2ccccc2)CC1(Cl)Cl (stereo unspecified)	7	-24	-11	62*	-12	4
O=C(C1CCCN1S(=O)(=O)c1cccc2cccnc12)N1CCc2ccccc2C1 (stereo unspecified)	17	-13	-16	-40	-13	14
CNC(=O)c1ccsc1NC(=O)c1ccccc1	43*	-8	-5	-11	/	10
CCCC(=O)Nc1ccc(C(=O)NNC(=O)c2cccc([N+](=O)[O-])c2)cc1	31	-11	1	-10	1	12
CC1CCN(C(=O)C(NS(=O)(=O)c2cccc3nsnc23)C(C)C)CC1 (stereo unspecified)	43*	3	-13	/	3	/
O=C(CCCSc1ccccc1)Nc1cccc(CO)c1	18	12	-1	/	0	/
NC(=O)C[C@@H]1NC(=O)[C@H](CCC(=O)O)NC(=O)c2cc([N+](=O)[O-])cc(I)c2OCC[C@@H](C(N)=O)NC1=O	11	-17	-3	45	3	/
COc1ccc(S(=O)(=O)N2CCCCCC2)cc1C(=O)N(C)CCOc1ccccc1	26	-30	-23	/	/	/
Cc1sc2ncnc(NCCCO)c2c1C	22	-47	-7	2	-2	9
CC(C)Nc1nc(NC(C)C)nc(N(C)N)n1	12	-22	100*	10	1	4
COCCOc1ccc(C(F)(F)F)cc1NC(=O)c1ccc(C)cc1	12	-16	39*	-9	-12	5
Cc1onc(-c2ccccc2)c1NC(=O)Nc1c(-c2ccccc2)noc1C	51*	-23	-24	24	11	4
Cc1cccc(C(=O)Nc2onc(C)c2C#N)c1	13	-14	-2	36	-11	5
COC(=O)c1cc(NC(=O)Nc2ccccc2)ccc1Cl	38	31	49*	-34	-12	8
O=C(O)c1cccc(N2C(=O)c3cccc4cccc(c34)C2=O)c1	/	/	/	/	-16	/
COC(=O)c1cc(C)cc(=O)o1	12	7	-15	6	-13	22
Cc1ccc(C(C(=O)NC2CCCC2)N(C(=O)Cc2cccs2)c2ccc(C)c(C)c2)o1 (stereo unspecified)	53*	13	40*	33	11	3
O=C(ONC1=NCCCCC1)c1ccc([N+](=O)[O-])cc1	50*	3	-10	-12	5	3
CCC1CCCCN1CCCNC(=O)Cn1ncc2c(C)n(Cc3ccccc3Cl)c(C)c2c1=O (stereo unspecified)	10	-17	-19	/	-6	/
NC(=O)C1CCN(c2nc(-c3ccc(F)cc3)cs2)CC1	57*	-4	-6	/	/	/
